Screens: PubChem BioAssay, several laboratories
Sampled rows, rich in hits. Any-hit rate of the full collection: about 0.41%.
Yeast superoxide: lowers age-related superoxide in aged yeast cells | S. cerevisiae aged cells, superoxide DHE fluorescence; stronger effect = lower value | superoxide response (% of plate mean), % at 10 µM | 330,000 compounds, 0.18% hits;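 active means superoxide response under a set limit, about three screen SD below normal, cut at about 65% in these data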;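 further: yeast aged for seven days with compound at 30 °C before DHE staining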
T cell HTS: T cell immune modulators affecting CD8 T cell-vesicle binding. 2C CD8+ T cell-vesicle binding, flow cytometry; stronger effect = lower value. response (vesicle binding), % at 7 µM. 330,000 compounds, 0.068% hits;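 active means response, share of CD8 T cells binding vesicles, and their 90th percentile fluorescence all below set limits, cut at about 80% in these data, passing the limit was not always enough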;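 further: values below 100% mean blocked vesicle binding to the CD8+ T cells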
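Material: 2C TCR transgenic mouse naive CD8+ T cells, MACS-purified. Also added: QL9-charged Drosophila Ld/ICAM-1/B7-1 vesicles. Timing: binding 1.5 h at 37 °C. Measured by: high-throughput flow cytometry with anti-B7-1 and anti-CD8 staining. Read-out: percent CD8+ FL2 mean versus row control. Controls: Unloaded micro-vesicles (low), QL9 vesicles with 0.7% DMSO (high).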
S1P3 antag-1: antagonists of human S1P3 receptor; Q99500; AID 485; inhibition, % at 4.98 µM; 170,000 compounds, 0.27% hits; CHO S1P3 NFAT-BLA reporter, FRET fluorescence, antagonist mode;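 active means inhibition above the plate cutoff, the mean inhibition of test wells on that plate plus 3 SD, cut at about 28% in these data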;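 further: cells challenged with S1P at its EC80 of 0.8 µM; blue over green emission ratio from cleaved BLA substrate after 4 h stimulation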
Target sequence (Q99500 whole entry, looked up): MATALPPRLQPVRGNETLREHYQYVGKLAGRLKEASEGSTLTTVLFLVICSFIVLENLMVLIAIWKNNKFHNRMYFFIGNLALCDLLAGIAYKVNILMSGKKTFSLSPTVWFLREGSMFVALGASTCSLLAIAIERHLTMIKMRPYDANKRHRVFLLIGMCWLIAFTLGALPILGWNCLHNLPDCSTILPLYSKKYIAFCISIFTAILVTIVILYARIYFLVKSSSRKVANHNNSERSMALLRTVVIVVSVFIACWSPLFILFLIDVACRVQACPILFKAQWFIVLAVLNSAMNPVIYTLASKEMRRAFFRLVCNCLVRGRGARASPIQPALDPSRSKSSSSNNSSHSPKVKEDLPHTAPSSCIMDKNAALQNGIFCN
S1P3 antag-2: confirmation of human S1P3 receptor antagonists. AID 1429. inhibition, % at 4.98 µM. 240 compounds, 30% hits. CHO S1P3 NFAT-BLA reporter, FRET, antagonist mode. shares compounds with S1P3 antag-1;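 active means inhibition above the hit threshold that was computed for the earlier primary screen, cut at about 30% in these data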
Of the large screens only hits and unclear results are named; the others gave an inactive call (follow-up assays come after a bar, where shown); ! = a repeat was not active.

C[C@]12CC[C@@H](O)CC1=CCC1C2CC[C@@]2(C)C1C[C@@H](F)[C@@H]2O (stereo partly specified)	none (no result: S1P3 antag-1)
Clc1ccc2[nH]c3c(c2c1)CCNC3	none (no result: S1P3 antag-1)
N#CC(C#N)=NNc1ccc(-n2ccc(C(F)(F)F)n2)cc1	S1P3 antag-1 44 | S1P3 antag-2 45
O=C(c1ccc(F)cc1)C(Cc1ccccc1)N1CCCCC1 (stereo unspecified)	none
CCC1C=CC=CC[C@H](C)[C@@H](O)[C@](C)(O)C(=O)[C@@H](C)[C@H](O)[C@@H](C)C(=O)[C@H](C)[C@@H](O)[C@H](C)C=CC(=O)OC2[C@@H](C)C(CC1)OC1(CC[C@@H](C)C(C[C@H](C)O)O1)[C@@H]2C (stereo partly specified)	none (no result: S1P3 antag-1)
NC(=S)c1cn(C2OC(CO)C(O)C2O)c2ncnc(N)c12 (stereo unspecified)	S1P3 antag-1 86 | S1P3 antag-2 105
Nc1c2c(nc3ccccc13)CCN(Cc1ccccc1)C2	none (no result: S1P3 antag-1)
O=C(CCCN1CCC2(CC1)C(=O)NCN2c1ccccc1)c1ccc(F)cc1	S1P3 antag-1 68 | S1P3 antag-2 59
C[N+](C)(N)CCOC(=O)C(O)(c1ccccc1)C1CCCCC1 (stereo unspecified)	none (no result: S1P3 antag-1)
COc1ccc(CNCCc2ccc3c(c2)OCO3)cc1Br	none (no result: S1P3 antag-1)
O=C(O)c1cccc(N=Nc2c(O)[nH]c(=O)[nH]c2=O)c1	T cell HTS 47
CC(C)[C@H]1C(=O)O[C@H](C(C)C)C(=O)N(C)[C@@H](C(C)C)C(=O)O[C@H](C(C)C)C(=O)N(C)[C@@H](C(C)C)C(=O)O[C@H](C(C)C)C(=O)N1C	S1P3 antag-1 70 | S1P3 antag-2 75
C=C1[C@H]2CC[C@H]3[C@]4(C)C[C@H](O[C@H]5O[C@H](CO)[C@@H](OS(=O)(=O)O)[C@H](OS(=O)(=O)O)[C@H]5OC(=O)CC(C)C)C[C@@H](C(=O)O)[C@H]4CC[C@]3(C2)[C@H]1O	none (no result: S1P3 antag-1)
O=C1C(Cl)=CC(=Nc2ccc(O)cc2)C=C1Cl	none (no result: S1P3 antag-1)
Clc1ccc(COC(Cn2ccnc2)c2ccc(Cl)cc2Cl)c(Cl)c1 (stereo unspecified)	T cell HTS 0.0!
C[C@H]1CCC/C=C/[C@@H]2C[C@H](O)C[C@H]2[C@H](O)/C=C/C(=O)O1	none (no result: S1P3 antag-1)
CCn1nc(-c2cccs2)nc2c(=O)n(C)c(=O)nc1-2	S1P3 antag-1 106 (no result: Yeast superoxide, T cell HTS)
CCC1(OC(=O)CN)C(=O)OCc2c1cc1n(c2=O)Cc2cc3ccccc3nc2-1 (stereo unspecified)	none
OCC1CO1 (stereo unspecified)	none (no result: S1P3 antag-1)
COc1cc2c(cc1OC)[C@H]1C(=O)c3ccc4c(c3O[C@H]1CO2)C[C@@H](C(C)(C)O)O4	none (no result: S1P3 antag-1)
Cc1cc(Cl)ccc1OCC(=O)N1CCN(C)CC1	none
CC[C@@]1(O)C(=O)OCc2c1cc1n(c2=O)Cc2cc3ccccc3nc2-1	S1P3 antag-1 59 | S1P3 antag-2 70
COC(=O)C1=C(c2ccccc2OCc2ccccc2)C[C@@H]2CC[C@H]1N2C(=O)NCCOc1ccccc1	none (no result: S1P3 antag-1)
CN(C(=O)COC(=O)c1cn(C)c2ccccc12)C1CCCCC1	none (no result: S1P3 antag-1)
COc1ccc(-n2c(/C=C/c3ccc(O)cc3)nc3ccccc3c2=O)cc1	none (no result: S1P3 antag-1)
Cn1c(=O)[nH]c2nncnc2c1=O	Yeast superoxide 60 (no result: S1P3 antag-1)
Cn1c(O)c(C(=NCCN2CCCCC2)c2ccccc2Cl)c(=O)n(C)c1=O	none
C[C@]12CCC3C(CC[C@H]4C[C@@H](O)CC[C@]34C)C1C[C@@H](Br)[C@@H]2O (stereo partly specified)	none (no result: S1P3 antag-1)
CC(C)[N+](C)(CCC(C(N)=O)(c1ccccc1)c1ccccc1)C(C)C	none
CCOc1ccc(-n2c(-c3cccs3)nc3ccccc3c2=O)cc1	none
CN1CCN(C(=O)OC2c3nccnc3C(=O)N2c2ccc(Cl)cn2)CC1 (stereo unspecified)	S1P3 antag-1 110
Cc1cc(C)n(-c2ccc(NN=C(C#N)C#N)cc2)n1	none
CCn1nc(/C=C/c2ccccc2)nc2c(=O)n(C)c(=O)nc1-2	S1P3 antag-1 75 (no result: Yeast superoxide, T cell HTS) | S1P3 antag-2 109
O=C(Cc1ccccc1)N1CCN(Cc2ccc(F)cc2)CC1	none (no result: S1P3 antag-1)
C[C@]12CCC3C(CC[C@H]4C[C@@H](O)CC[C@]34C)C1C[C@@H](O)C2=O (stereo partly specified)	none (no result: S1P3 antag-1)
CC(=O)OC(C)(C)/C=C/C(=O)[C@](C)(O)[C@H]1[C@H](O)C[C@@]2(C)[C@@H]3CC=C4[C@H](C[C@H](O)C(=O)C4(C)C)[C@]3(C)C(=O)C[C@]12C	S1P3 antag-1 74 (no result: Yeast superoxide, T cell HTS) | S1P3 antag-2 90
C=C(C)[C@@H]1C2C(=O)O[C@H]1[C@H]1OC(=O)[C@@]34OC3C[C@]2(O)[C@@]14C (stereo partly specified)	none (no result: S1P3 antag-1)
